Experimental data gathered from unrelated publications.
Target: Serine/threonine-protein kinase Nek4 (NEK4, Homo sapiens, UniProt P51957)

COc1cc(Nc2ncc(F)c(Nc3ccc4c(n3)NC(=O)C(C)(C)O4)n2)cc(OC)c1OC
inhibition (binding, competition with immobilised ligand; 10 µM): 91%

CC(C)(C)c1cc(C=C(C#N)C#N)cc(Br)c1O
remaining activity (enzyme activity, inhibitor; 0.5 µM): 93.7%

Cn1cc(-c2cc(F)cc(N3CCn4c(cc5c4CCCC5)C3=O)c2CO)cc(Nc2ccc(N3CCN(C4COC4)CC3)cn2)c1=O
inhibition (enzyme activity, inhibitor; 0.1 µM): 9%

N#CC1(c2ccccn2)CCN(Cc2cc(C(=O)O)c(=O)n3ccccc23)CC1
remaining binding (cell-free assay, competition with immobilised ligand; 1 µM): 100%

O=c1[nH]c2ccccc2n1C1CCN(Cc2ccc(-c3[nH]c4cc5ncnc5cc4nc3-c3ccccc3)cc2)CC1
remaining signal (cell-free assay; 0.5 µM): 106%

Cn1cncc1[C@@](O)(COc1ccc(C#N)cc1-c1ccc(OC(F)(F)F)cc1)c1ccc(C#N)cc1
remaining binding (cell-free assay, competition with immobilised ligand; 1 µM): 90%

Cc1nn(C)cc1-c1nc2c(N3CCN(Cc4ccc(Cl)cc4)CC3)c(Cl)cnc2[nH]1
remaining binding (binding, competition with immobilised ligand; 1 µM): 82%

COc1ncccc1-c1cnn2ccc(N3CCN(C(=O)OC(C)C)CC3)nc12
remaining binding (binding, competition with immobilised ligand; 1 µM): 87%

Cn1cc(-c2cccc(N3CCc4c(sc5c4CC(C)(C)C5)C3=O)c2CO)cc(Nc2ccncn2)c1=O
inhibition (enzyme activity, inhibitor; 1 µM): 2%

Nc1ncc(-c2nc(N3CCOCC3)nc(N3CCOCC3)n2)c(C(F)F)n1
remaining binding (binding, competition with immobilised ligand; 10 µM): 75%
